ABCG2 inh = blocks JC-1 efflux by human ABCG2 transporter. IgMXP3 cells, flow cytometry. inhibition, % at 6.6 µM. 190,000 tested, 0.1% active. AID 1325;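 active means inhibition above 80%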;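 further: 0% = DMSO and 100% = nicardipine control wells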
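Test system: ABCG2 IgMXP3 and barcoded ABCB1 CCRF-Adr cell mix; Schedule: cells with compound and JC-1, 10 min at 25 °C, rotating, no wash; Technique: flow cytometry of retained JC-1 fluorescence; Measure: % inhibition of efflux relative to nicardipine and DMSO; Controls: nicardipine high and DMSO low controls.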
MEKK2wt PB1 HTS = raises or lowers MEK5 binding to wildtype human MEKK2 PB1 domain. Q9Y2U5. bead flow cytometry, Alexa488-MEK5 binding to MEKK2 WT; actives lie on both sides. binding response (% of control), % at 10 µM. 290,000 tested, 1.1% active. AID 1531; in the data active means binding response below about 67% or above about 130%
MEKK3 PB1 HTS = MEKK3-MEK5 PB1 interaction, increase or decrease. Q99759. bead-based flow cytometry, Alexa488-MEK5 binding to MEKK3; actives lie on both sides; 0 = blocked by unlabeled MEK5, 100 = vehicle. binding response (% of control), % at 10 µM. 290,000 tested, 1.4% active. AID 1529;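 active means binding response more than 3 SD above or below the average of its plate-row segment, actives on both sides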;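 further: Alexa488 bead fluorescence after subtracting the streptavidin-only scavenger bead signal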
Efflux pump mplx = antifungal efflux pump inhibition, Nile Red retention. S. cerevisiae Candida pump triplex. inhibition, % at 10 µM. 330,000 tested, 0.44% active;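 active means plate passing quality check with inhibition over a set limit, or well fluorescence over plate mean plus 4 SD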;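 further: Nile Red retained in pooled yeast measured as flow cytometry median fluorescence; 0% = buffer negative control and 100% = Enniatin B positive control; higher means more Nile Red kept so more efflux inhibition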
ABCB1 inh = inhibitors of human ABCB1 transporter, ABCG2 counter-screen; P08183; CCRF-Adr cells, JC-1 efflux, flow cytometry; inhibition, % at 6.6 µM; 190,000 tested, 0.067% active; in the data active means inhibition above about 40%;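 further: 0% = vehicle and 100% = reference inhibitor; higher value means more JC-1 retained so stronger ABCB1 efflux block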
Target sequence (P08183 whole entry, looked up): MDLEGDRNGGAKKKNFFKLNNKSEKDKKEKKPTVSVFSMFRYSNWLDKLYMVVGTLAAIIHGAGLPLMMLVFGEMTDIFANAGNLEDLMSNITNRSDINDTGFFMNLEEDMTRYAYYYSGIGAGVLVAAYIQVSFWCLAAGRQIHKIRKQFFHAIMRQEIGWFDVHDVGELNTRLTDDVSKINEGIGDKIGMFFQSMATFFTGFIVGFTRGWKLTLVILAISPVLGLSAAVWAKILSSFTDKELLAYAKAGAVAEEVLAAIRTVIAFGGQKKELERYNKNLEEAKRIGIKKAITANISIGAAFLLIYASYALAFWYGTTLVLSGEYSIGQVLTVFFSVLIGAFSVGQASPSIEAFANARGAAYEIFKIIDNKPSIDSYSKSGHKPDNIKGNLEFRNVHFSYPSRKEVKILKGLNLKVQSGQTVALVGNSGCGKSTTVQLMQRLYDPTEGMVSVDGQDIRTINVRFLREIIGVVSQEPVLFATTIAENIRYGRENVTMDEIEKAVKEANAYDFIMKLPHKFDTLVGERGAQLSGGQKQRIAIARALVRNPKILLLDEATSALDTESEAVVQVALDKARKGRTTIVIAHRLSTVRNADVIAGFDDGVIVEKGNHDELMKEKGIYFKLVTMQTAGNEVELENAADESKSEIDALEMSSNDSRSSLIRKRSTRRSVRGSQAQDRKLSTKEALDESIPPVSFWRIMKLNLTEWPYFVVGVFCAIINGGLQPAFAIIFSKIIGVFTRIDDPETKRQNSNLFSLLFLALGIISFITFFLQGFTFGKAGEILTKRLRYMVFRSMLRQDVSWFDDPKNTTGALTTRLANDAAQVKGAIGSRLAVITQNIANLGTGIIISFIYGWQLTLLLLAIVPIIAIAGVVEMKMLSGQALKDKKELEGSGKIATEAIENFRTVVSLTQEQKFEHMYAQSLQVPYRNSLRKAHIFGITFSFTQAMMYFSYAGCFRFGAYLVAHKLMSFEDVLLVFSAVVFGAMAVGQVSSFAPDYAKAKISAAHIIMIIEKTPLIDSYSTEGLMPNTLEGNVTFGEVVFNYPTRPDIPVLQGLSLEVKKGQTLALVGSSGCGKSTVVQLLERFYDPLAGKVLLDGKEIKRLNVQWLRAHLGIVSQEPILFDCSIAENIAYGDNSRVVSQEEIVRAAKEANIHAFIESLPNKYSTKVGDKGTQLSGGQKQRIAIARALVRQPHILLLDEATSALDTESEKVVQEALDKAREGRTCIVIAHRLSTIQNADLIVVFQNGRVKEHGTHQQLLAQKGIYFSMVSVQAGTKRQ
MEKK2 mut-MEK5 = signal of MEK5 binding to mutant human MEKK2 PB1 domain. bead flow cytometry, Alexa488-MEK5 binding to MEKK2 mutant. percent response, % at 10 µM. 290,000 tested, 0.35% active. AID 1530; in the data active means percent response above about 24%, passing the limit was not always enough
MEKK2wt confirm = raises or lowers MEK5 binding to wildtype human MEKK2, retest; shares compounds with MEKK3 PB1 HTS; binding response (% of control), % at 10 µM; 5,900 tested, 2.4% active; bead flow cytometry, Alexa488-MEK5 binding to MEKK2 WT; actives lie on both sides; in the data active means binding response below about 16% or above about 210%; inactive means in between
MEKK2mut confirm = signal of MEK5 binding to mutant human MEKK2, retest; shares compounds with MEKK3 PB1 HTS; bead flow cytometry, Alexa488-MEK5 binding to MEKK2 mutant; percent response, % at 10 µM; 5,900 tested, 2% active; AID 1893; in the data active means percent response mostly above about 71%, no sharp cut-off; inactive means mostly below about 38%;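 further: higher means compound restores mutant binding toward wildtype level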
MEKK3-MEK5 inh = confirmation of inhibitors of MEK5 binding to human MEKK3; binding response (% of control), % at 10 µM; shares compounds with MEKK3 PB1 HTS; bead flow cytometry, Alexa488-MEK5 binding to MEKK3; active compounds read low; 5,900 tested, 1.8% active;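 active means binding response below 72% of control, or above a set upper limit, though filed actives all read lower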;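 further: 100% = DMSO only wells and 0% = binding blocked by excess unlabeled MEK5; lower values mean stronger disruption of MEK5 binding to MEKK3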
* marks the source's active call; other numbers are inactive results; [ ] = dose if it differs, or a comment. Hits are enriched below; roughly 2.5% of the tested compounds scored in any of these assays.

For COc1cc(C)ccc1OCCCOc1cc(C)ccc1Cl the results were MEKK2wt PB1 HTS 105, MEKK3 PB1 HTS 106, Efflux pump mplx 0 and MEKK2 mut-MEK5 2.
Screening CC(C)CSc1nnc2[nH]c(=O)cc(N)n12 returned ABCG2 inh 7, MEKK2wt PB1 HTS 86, MEKK3 PB1 HTS 60*[inhibitor], Efflux pump mplx 0, ABCB1 inh 1, MEKK2 mut-MEK5 3, MEKK2wt confirm 99, MEKK2mut confirm -2 and MEKK3-MEK5 inh 100.
`COc1cccc(NC(=O)CSc2nnc(-c3ccc(C)cc3)o2)c1` gave ABCG2 inh 4, MEKK2wt PB1 HTS 84, MEKK3 PB1 HTS 82*[inhibitor], Efflux pump mplx 0, ABCB1 inh 0, MEKK2 mut-MEK5 -6, MEKK2wt confirm 104, MEKK2mut confirm 3 and MEKK3-MEK5 inh 102.
Screening Cc1ccc(NC(=O)CCNS(=O)(=O)c2ccccc2)c(C(=O)c2ccccc2)c1 returned ABCG2 inh 18, MEKK2wt PB1 HTS 110, MEKK3 PB1 HTS 138*, Efflux pump mplx 0, ABCB1 inh 1, MEKK2 mut-MEK5 1, MEKK2wt confirm 100, MEKK2mut confirm 2 and MEKK3-MEK5 inh 104.
Screening O=C(Nc1ccc(Cl)c(C(F)(F)F)c1)NC1CC2CCCC(C1)N2Cc1ccccc1 (stereo not drawn) returned ABCG2 inh 6, MEKK2wt PB1 HTS 215*, MEKK3 PB1 HTS 106, Efflux pump mplx 0, ABCB1 inh 2, MEKK2 mut-MEK5 7, MEKK2wt confirm 171, MEKK2mut confirm 33 and MEKK3-MEK5 inh 106.
Screening CCc1ccc(N(C(=O)c2snc(C(N)=O)c2N)C(C(=O)NC2CCCC2)c2ccco2)cc1 (stereo not drawn) returned MEKK2wt PB1 HTS 95, MEKK3 PB1 HTS 101, Efflux pump mplx 0 and MEKK2 mut-MEK5 -1.
For Nc1nc(SCc2ccc(Cl)cc2Cl)nc2nc3c(cc12)CCCC3 the results were ABCG2 inh -4, MEKK2wt PB1 HTS 98, MEKK3 PB1 HTS 100, Efflux pump mplx 0, ABCB1 inh 0 and MEKK2 mut-MEK5 -2.
Screening N#CCCSCc1ccc(C(=O)O)o1 returned ABCG2 inh 3, MEKK2wt PB1 HTS 110, MEKK3 PB1 HTS 103, Efflux pump mplx 0, ABCB1 inh 0 and MEKK2 mut-MEK5 4.
Screening OC(CNCCc1ccc(C(F)(F)F)cc1)COC(c1ccccc1)c1ccccc1 (stereo not drawn) returned MEKK2wt PB1 HTS 191*, MEKK3 PB1 HTS 111, Efflux pump mplx 0, MEKK2 mut-MEK5 46*, MEKK2wt confirm 146, MEKK2mut confirm 20 and MEKK3-MEK5 inh 97.
For CCN(C(=O)COC(=O)c1cc(-c2ccc3cc(OC)ccc3c2)nc2ccccc12)C1CCS(=O)(=O)C1 (stereo not drawn) the results were ABCG2 inh -1, MEKK2wt PB1 HTS 95, MEKK3 PB1 HTS 98, Efflux pump mplx 0, ABCB1 inh 0 and MEKK2 mut-MEK5 -2.
Cc1ccc(SCCC(=O)NCC2CCCO2)cc1 (stereo not drawn) was read as ABCG2 inh 4, MEKK2wt PB1 HTS 1.0*[inhibitor], MEKK3 PB1 HTS 2.0*[inhibitor], Efflux pump mplx 0, ABCB1 inh 1, MEKK2 mut-MEK5 -39, MEKK2wt confirm 96, MEKK2mut confirm 1 and MEKK3-MEK5 inh 102.
`CSc1ncc(Cl)c(C(=O)Nc2ccccc2Br)n1` gave MEKK2wt PB1 HTS 103, MEKK3 PB1 HTS 96, Efflux pump mplx 0 and MEKK2 mut-MEK5 -10.
Screening COCCn1nnnc1C(c1ccc(OC)cc1)N1CCN(c2ccccc2F)CC1 (stereo not drawn) returned ABCG2 inh -1, MEKK2wt PB1 HTS 118, MEKK3 PB1 HTS 122*, Efflux pump mplx 0, ABCB1 inh 0, MEKK2 mut-MEK5 8, MEKK2wt confirm 112, MEKK2mut confirm 3 and MEKK3-MEK5 inh 102.
Screening COc1ccc2nc(NC(=O)CNS(=O)(=O)c3cccs3)sc2c1 returned ABCG2 inh 2, MEKK2wt PB1 HTS 89, MEKK3 PB1 HTS 101, Efflux pump mplx -1, ABCB1 inh 0 and MEKK2 mut-MEK5 -8.
`CCOc1cc(C(=S)N2CCCC2)ccc1OCC(=O)Nc1c(C)cc(C)cc1C` gave ABCG2 inh -1, MEKK2wt PB1 HTS 103, MEKK3 PB1 HTS 107, Efflux pump mplx 0, ABCB1 inh 0 and MEKK2 mut-MEK5 1.
Screening O=C(CSCC(=O)N1CCOCC1)Nc1nc(-c2ccccc2)cs1 returned MEKK2wt PB1 HTS 118, MEKK3 PB1 HTS 131*, Efflux pump mplx 0, MEKK2 mut-MEK5 22, MEKK2wt confirm 96, MEKK2mut confirm -1 and MEKK3-MEK5 inh 98.
CCCCN(C(=O)c1ccc(OC)c([N+](=O)[O-])c1)c1c(N)n(CCC)c(=O)[nH]c1=O was read as MEKK2wt PB1 HTS 101, MEKK3 PB1 HTS 99, Efflux pump mplx 0 and MEKK2 mut-MEK5 5.
COc1cc(CNCc2cccs2)ccc1OCc1cccs1 was read as ABCG2 inh 1, MEKK2wt PB1 HTS -1.0*[inhibitor], MEKK3 PB1 HTS 2.0*[inhibitor], Efflux pump mplx 0, ABCB1 inh 1, MEKK2 mut-MEK5 -27, MEKK2wt confirm 122, MEKK2mut confirm 12 and MEKK3-MEK5 inh 102.
`COc1ccc(NC(=O)c2cc(S(=O)(=O)N(Cc3ccccc3)c3ccccc3)ccc2Cl)cn1` gave ABCG2 inh 7, MEKK2wt PB1 HTS 101, MEKK3 PB1 HTS 94, Efflux pump mplx -1, ABCB1 inh 5 and MEKK2 mut-MEK5 -1.
For O=C(Nc1cccc(Cl)c1)N1CCN(C/C=C/c2ccccc2)CC1 the results were ABCG2 inh 0, MEKK2wt PB1 HTS 139*, MEKK3 PB1 HTS 107, Efflux pump mplx 0, ABCB1 inh 0, MEKK2 mut-MEK5 16, MEKK2wt confirm 113, MEKK2mut confirm 8 and MEKK3-MEK5 inh 101.

Screening results deposited in PubChem by NMMLSC.
